From ChEMBL document CHEMBL4270662, “Discovery of Orally Active Inhibitors of Brahma Homolog (BRM)/SMARCA2 ATPase Activity for the Treatment of Brahma Related Gene 1 (BRG1)/SMARCA4-Mutant Cancers” (J Med Chem, 2018)
Values after ≈ are worked out from the molar mass of the structure shown. Active and inactive are the calls of the source. The calls are words filed in the database; no cut-off is given here.

Key:
[1] = molecular target: T1, SWI/SNF-related matrix-associated actin-dependent regulator of chromatin subfamily A member 4 (Homo sapiens, UniProt P51532); assay: Inhibition of recombinant His6-tagged BRG1 ATPase-SnAC (658 to 1361 residues) (unknown origin) expressed in insect sf9 cells preincubated for 5 mins followed by pCMV-dR8.91 plasmid and ATP addition measured after 60 mins by ADP-Glo assay
T1 sequence (P51532 whole entry, the tested form may be a part): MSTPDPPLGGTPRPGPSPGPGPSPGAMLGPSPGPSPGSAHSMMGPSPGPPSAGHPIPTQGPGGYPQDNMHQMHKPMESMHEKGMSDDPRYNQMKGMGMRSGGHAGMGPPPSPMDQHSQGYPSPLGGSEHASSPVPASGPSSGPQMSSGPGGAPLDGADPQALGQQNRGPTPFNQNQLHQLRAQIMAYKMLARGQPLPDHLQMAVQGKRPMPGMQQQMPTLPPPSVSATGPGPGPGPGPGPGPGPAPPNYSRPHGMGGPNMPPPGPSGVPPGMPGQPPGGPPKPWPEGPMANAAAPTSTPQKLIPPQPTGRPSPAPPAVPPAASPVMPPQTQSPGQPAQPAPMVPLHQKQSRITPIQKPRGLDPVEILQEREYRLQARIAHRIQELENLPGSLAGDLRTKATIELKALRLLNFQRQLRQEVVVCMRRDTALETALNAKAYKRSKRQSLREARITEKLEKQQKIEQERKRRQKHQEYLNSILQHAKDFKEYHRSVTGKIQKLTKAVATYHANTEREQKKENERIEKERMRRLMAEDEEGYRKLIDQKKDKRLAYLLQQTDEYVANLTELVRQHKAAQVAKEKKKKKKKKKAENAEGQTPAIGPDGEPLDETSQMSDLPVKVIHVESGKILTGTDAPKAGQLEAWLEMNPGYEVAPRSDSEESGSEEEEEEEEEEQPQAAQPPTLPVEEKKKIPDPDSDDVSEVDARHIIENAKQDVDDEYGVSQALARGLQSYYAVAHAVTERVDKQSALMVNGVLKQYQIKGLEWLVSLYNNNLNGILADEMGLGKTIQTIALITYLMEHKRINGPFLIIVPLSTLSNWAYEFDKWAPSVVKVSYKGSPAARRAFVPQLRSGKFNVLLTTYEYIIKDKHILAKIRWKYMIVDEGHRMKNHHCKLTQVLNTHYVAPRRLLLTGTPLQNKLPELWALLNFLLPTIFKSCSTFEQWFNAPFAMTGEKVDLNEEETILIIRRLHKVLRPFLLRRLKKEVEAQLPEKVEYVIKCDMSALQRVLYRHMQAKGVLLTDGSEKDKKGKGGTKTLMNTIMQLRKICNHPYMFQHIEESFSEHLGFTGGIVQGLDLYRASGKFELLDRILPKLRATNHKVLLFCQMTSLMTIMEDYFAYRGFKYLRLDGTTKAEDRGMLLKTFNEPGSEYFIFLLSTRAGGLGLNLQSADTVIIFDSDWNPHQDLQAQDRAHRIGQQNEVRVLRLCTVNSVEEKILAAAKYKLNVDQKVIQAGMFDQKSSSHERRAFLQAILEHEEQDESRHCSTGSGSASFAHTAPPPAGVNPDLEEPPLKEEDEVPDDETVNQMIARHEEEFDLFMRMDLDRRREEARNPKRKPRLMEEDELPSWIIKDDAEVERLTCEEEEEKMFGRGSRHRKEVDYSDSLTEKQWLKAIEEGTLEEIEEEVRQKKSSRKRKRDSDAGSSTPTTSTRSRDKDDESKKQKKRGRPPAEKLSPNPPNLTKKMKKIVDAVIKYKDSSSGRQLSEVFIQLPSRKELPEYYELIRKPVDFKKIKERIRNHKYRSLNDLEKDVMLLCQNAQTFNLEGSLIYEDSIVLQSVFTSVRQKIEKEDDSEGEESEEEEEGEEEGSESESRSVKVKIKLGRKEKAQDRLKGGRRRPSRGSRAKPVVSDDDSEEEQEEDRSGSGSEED

[2] = molecular target: T2, SWI/SNF-related matrix-associated actin-dependent regulator of chromatin subfamily A member 2 (Homo sapiens, UniProt P51531); assay: Inhibition of recombinant His10-tagged ZZ-HCV3C-BRM ATPase-SnAC (636 to 1331 residues) (unknown origin) expressed in insect sf9 cells preincubated for 5 mins followed by pCMV-dR8.91 plasmid and ATP addition measured after 60 mins by ADP-Glo assay
T2 sequence (P51531 whole entry, the tested form may be a part): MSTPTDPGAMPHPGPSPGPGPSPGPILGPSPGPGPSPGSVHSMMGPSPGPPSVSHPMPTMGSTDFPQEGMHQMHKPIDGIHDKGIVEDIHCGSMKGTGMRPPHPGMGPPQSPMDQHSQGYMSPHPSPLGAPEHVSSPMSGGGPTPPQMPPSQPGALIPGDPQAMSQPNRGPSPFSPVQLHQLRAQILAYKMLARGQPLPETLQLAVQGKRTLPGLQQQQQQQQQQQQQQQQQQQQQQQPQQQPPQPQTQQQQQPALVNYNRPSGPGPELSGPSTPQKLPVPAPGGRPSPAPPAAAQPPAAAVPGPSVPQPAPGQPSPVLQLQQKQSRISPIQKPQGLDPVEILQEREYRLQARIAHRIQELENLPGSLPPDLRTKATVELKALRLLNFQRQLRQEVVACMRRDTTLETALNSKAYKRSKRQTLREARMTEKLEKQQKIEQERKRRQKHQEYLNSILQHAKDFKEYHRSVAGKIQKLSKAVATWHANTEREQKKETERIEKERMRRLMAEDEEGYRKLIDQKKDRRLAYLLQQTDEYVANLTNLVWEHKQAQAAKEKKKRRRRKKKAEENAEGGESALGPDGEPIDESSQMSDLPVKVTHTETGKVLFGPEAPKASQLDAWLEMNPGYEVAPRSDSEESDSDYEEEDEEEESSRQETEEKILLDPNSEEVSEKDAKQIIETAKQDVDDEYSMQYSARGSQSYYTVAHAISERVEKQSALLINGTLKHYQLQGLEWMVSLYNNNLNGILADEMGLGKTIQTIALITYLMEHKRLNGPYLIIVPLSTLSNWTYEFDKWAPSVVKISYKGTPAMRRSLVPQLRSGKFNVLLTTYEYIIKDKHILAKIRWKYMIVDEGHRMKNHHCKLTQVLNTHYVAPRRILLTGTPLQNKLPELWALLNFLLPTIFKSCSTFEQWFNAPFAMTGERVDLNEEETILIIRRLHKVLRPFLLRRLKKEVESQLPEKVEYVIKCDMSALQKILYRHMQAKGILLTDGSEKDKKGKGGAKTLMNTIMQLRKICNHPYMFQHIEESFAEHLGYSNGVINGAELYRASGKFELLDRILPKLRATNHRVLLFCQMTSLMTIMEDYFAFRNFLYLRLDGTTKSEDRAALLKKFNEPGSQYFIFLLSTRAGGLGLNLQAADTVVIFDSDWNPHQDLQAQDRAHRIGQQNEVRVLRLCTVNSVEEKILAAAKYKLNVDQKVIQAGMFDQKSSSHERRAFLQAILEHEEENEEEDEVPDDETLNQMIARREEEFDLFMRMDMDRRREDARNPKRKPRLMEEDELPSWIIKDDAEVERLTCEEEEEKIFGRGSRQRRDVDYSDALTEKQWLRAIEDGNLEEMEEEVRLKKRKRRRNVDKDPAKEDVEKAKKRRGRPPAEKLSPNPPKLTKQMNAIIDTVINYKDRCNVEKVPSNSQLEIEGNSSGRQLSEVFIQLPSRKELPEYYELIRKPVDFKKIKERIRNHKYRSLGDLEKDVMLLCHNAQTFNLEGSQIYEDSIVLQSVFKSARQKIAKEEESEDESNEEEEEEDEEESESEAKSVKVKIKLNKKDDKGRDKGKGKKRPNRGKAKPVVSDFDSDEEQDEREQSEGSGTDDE

[3] = Inhibition of BRM/BRG1 mutant-dependant cell proliferation in human SKMEL5 cells after 6 days by celltiter-glo luminescent cell viability assay; format: cell-based; conditions: SK-MEL-5, 144 h
[4] = Inhibition of BRM/BRG1 mutant in human NCI-H1299 cells assessed as reduction in KRT80 gene expression after 24 hrs by luciferase reporter gene assay; format: cell-based; conditions: NCI-H1299, 24 h
Summary of the method: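 NCI-H1299 cells carry NanoLuc knocked into the endogenous KRT80 locus and are grown in RPMI-1640 with 10% FBS. Plated at 500 cells/well and left overnight, then dosed over 10 points in 3-fold dilutions from 10 µM.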

SBC-5 = assay: Antiproliferative activity against human SBC5 cells assessed as cell growth inhibition after 6 days by celltiter-glo luminescent cell viability assay; format: functional, cell-based; conditions: SBC-5, 144 h
Mus musculus [5] = assay: In vivo inhibition of BRM/BRG1 mutant in human RERF-LC-A1 cells xenografted in athymic nude mouse assessed as reduction in KRT80 gene expression at 20 mg/kg, po after 7 hrs by real-time PCR method; format: functional
Summary of the method: (§1)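 RERF-LC-AI tumor-bearing nude mice received oral compound daily, suspended in 0.5% methyl cellulose and 0.5% Tween 80 in water, at 7.5 or 20 mg/kg. Tumor KRT80 mRNA was measured at several post-dose time points, including 7 h and 16 h onward.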

Mus musculus [6] = assay: In vivo inhibition of BRM/BRG1 mutant in human RERF-LC-A1 cells xenografted in po dosed athymic nude mouse assessed as reduction in KRT80 gene expression after 7 to 24 hrs by real-time PCR method; format: functional, organism-based; summary of the method: as §1
RERF-LC-AI [7] = assay: Anti-tumor activity in human RERF-LC-A1 cells xenografted in athymic nude mouse assessed as tumor growth inhibition at 7.5 mg/kg, po administered for 3 weeks measured twice per week during compound dosing relative to control; format: functional; conditions: 504 h, read-out: TGI
Summary of the method: (§2)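 Nude mice bearing RERF-LC-AI xenografts were dosed orally with a suspension in 0.5% methyl cellulose and 0.5% Tween 80 in water. Dosing was daily for 3 weeks at 7.5 or 20 mg/kg. Tumor growth and tolerability were followed during dosing.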

[8] = Thermodynamic solubility of the compound at 1 mg/ml pH 6.8 after 16 to 24 hrs by shake-flask method; format: physicochemical; conditions: buffer, read-out: Therm_solubility
Mus musculus [9] = assay: In vivo inhibition of BRM/BRG1 mutant in human RERF-LC-A1 cells xenografted in athymic nude mouse assessed as reduction in KRT80 gene expression at 20 mg/kg, po after 16 to 24 hrs by real-time PCR method; format: functional, organism-based; summary of the method: as §1
Mus musculus [10] = assay: In vivo inhibition of […] in human RERF-LC-A1 cells xenografted in athymic nude mouse assessed as reduction in KRT80 mRNA expression at 20 mg/kg, po measured at 16 hrs post last dose of 3 weeks of daily dosing by RT-PCR analysis; format: functional, organism-based; summary of the method: as §1
[11] = Inhibition of BRM/BRG1 mutant in human RERF-LC-A1 cells assessed as reduction in KRT80 gene expression after 24 hrs by luciferase reporter gene assay; format: cell-based
RERF-LC-AI [12] = assay: Anti-tumor activity in human RERF-LC-A1 cells xenografted in athymic nude mouse assessed as tumor growth at 30 mg/kg, po administered daily for 4 consecutive days followed by incubation for next 3 days in absence of compounds relative to control; format: functional
Mus musculus [13] = assay: Toxicity in athymic nude mouse xenografted with human RERF-LC-A1 cells up to 20 mg/kg, po administered for 3 weeks; format: organism-based; conditions: in vivo, 504 h; summary of the method: as §2
Mus musculus [14] = assay: Time required for unbound plasma concentration to reach above in vitro unbound EC50 for reduction in BRM/BRG1 mutant-induced KRT80 gene expression in human RERF-LC-A1 cells in athymic nude mouse at 20 mg/kg, po administered daily for 3 weeks; format: ADME, organism-based; conditions: in vivo, 504 h
Summary of the method: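 Nude mice bearing RERF-LC-AI tumors were dosed orally once daily for 3 weeks at 20 mg/kg. The dose was a suspension in 0.5% methyl cellulose and 0.5% Tween 80 in water. Unbound plasma concentrations over time were compared with the cellular KRT80 EC50.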

RERF-LC-AI [15] = assay: Anti-tumor activity in human RERF-LC-A1 cells xenografted in athymic nude mouse assessed as tumor growth inhibition at 20 mg/kg, po administered for 3 weeks measured twice per week during compound dosing relative to control; format: functional; conditions: 504 h, read-out: TGI; summary of the method: as §2
[16] = molecular target: T1, SWI/SNF-related matrix-associated actin-dependent regulator of chromatin subfamily A member 4; assay: Binding affinity to BRG1 ATPase-SnAC domain (unknown origin) expressed in insect sf9 cells assessed as change in melting temperature at 500 uM by DSF-assay (reference value: 0 degreeC)
[17] = molecular target: T2, SWI/SNF-related matrix-associated actin-dependent regulator of chromatin subfamily A member 2; assay: Binding affinity to N-terminal MBP-fused human BRM RecA domain (705 to 960 residues) expressed in Escherichia coli BL21 Star (DE3) by ITC method
[18] = molecular target: SWI/SNF-related matrix-associated actin-dependent regulator of chromatin subfamily A member 2 (Homo sapiens, UniProt P51531, E852Q); assay: Binding affinity to N-terminal MBP-fused human BRM RecA domain E852Q mutant expressed in Escherichia coli BL21 Star (DE3) by ITC method
Sequence of SWI/SNF-related matrix-associated actin-dependent regulator of chromatin subfamily A member 2 (Homo sapiens, UniProt P51531, E852Q) (P51531 whole entry E852Q, the tested form may be a part): as the sequence (P51531 whole entry, the tested form may be a part) above, with E852Q counted along it

[19] = molecular target: T1, SWI/SNF-related matrix-associated actin-dependent regulator of chromatin subfamily A member 4; assay: Binding affinity to BRG1 ATPase-SnAC domain (unknown origin) expressed in insect sf9 cells assessed as change in melting temperature at 100 uM by DSF-assay (reference value: 0 degreeC)
[20] = molecular target: T2, SWI/SNF-related matrix-associated actin-dependent regulator of chromatin subfamily A member 2; assay: Binding affinity to N-terminal avi-tagged BRM ATPase-SnAC domain (unknown origin) in presence of ADP by SPR assay
Summary of the method: (§3)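 SPR at 10 °C: about 2000 RU of N-terminal Avi-tagged BRM ATPase-SnAC captured on a streptavidin chip, with a blank reference cell. Compound dose series injected 60 s at 100 µL/min with 120 s dissociation; data solvent-corrected, double-referenced and fit 1:1 for KD.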

[21] = molecular target: T2, SWI/SNF-related matrix-associated actin-dependent regulator of chromatin subfamily A member 2; assay: Inhibition of recombinant His10-tagged ZZ-HCV3C-BRM ATPase-SnAC (636 to 1331 residues) (unknown origin) expressed in insect sf9 cells preincubated for 5 mins followed by pCMV-dR8.91 and 10 times ATP addition measured after 60 mins by ADP-Glo assay
Summary of the method: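 BRM residues 636-1331 (tag removed by HCV3C cleavage), 5 nM final, preincubated with compound for 5 min at room temperature. Reaction started with ATP at 10x Km plus 2 nM pCMV-dR8.91 plasmid, run 60 min. ADP-Glo luminescence read; IC50 by nonlinear regression of duplicate averages.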

[22] = molecular target: T2, SWI/SNF-related matrix-associated actin-dependent regulator of chromatin subfamily A member 2; assay: Inhibition of full length BRM ATPase (1 to 1572 residues) (unknown origin) expressed in insect sf9 cells preincubated for 5 mins followed by pCMV-dR8.91 plasmid and ATP addition measured after 60 mins by ADP-Glo assay
Summary of the method: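 Full-length BRM (1-1572), purified from Sf9 cells by Ni or anti-FLAG affinity, then anion exchange and size exclusion. Reaction run 60 min at room temperature; ADP-Glo luminescence read-out; IC50 from duplicate means.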

[23] = molecular target: T1, SWI/SNF-related matrix-associated actin-dependent regulator of chromatin subfamily A member 4; assay: Binding affinity to His6-tagged BRG1 ATPase-SnAC (658 to 1361 residues) (unknown origin) expressed in insect sf9 cells by ITC method
[24] = molecular target: T2, SWI/SNF-related matrix-associated actin-dependent regulator of chromatin subfamily A member 2; assay: Binding affinity to N-terminal avi-tagged BRM ATPase-SnAC domain (unknown origin) in absence of ADP by SPR assay; summary of the method: as §3
[25] = Thermodynamic solubility of the compound at 1 mg/ml pH 1 after 16 to 24 hrs by shake-flask method; format: physicochemical; conditions: buffer, read-out: Therm_solubility
[26] = molecular target: T1, SWI/SNF-related matrix-associated actin-dependent regulator of chromatin subfamily A member 4; assay: Binding affinity to BRG1 ATPase-SnAC domain (unknown origin) expressed in insect sf9 cells assessed as change in melting temperature at 100 uM in presence of ADP by DSF-assay (reference value: 0 degreeC)

Row | Compound | IC50 [1] | IC50 [2] | EC50 [3] | EC50 [4] | EC50 (SBC-5) | further results
1 | Cc1csc(NC(=O)Nc2ccnc(Cl)c2)n1 | 0.57 µM | 0.97 µM | – | – | – | –
2 | O=C(Nc1cc(C(F)F)ns1)Nc1cc(Cl)ncc1CO | < 0.005 µM | < 0.005 µM | 0.013 µM | 0.042 µM | > 10 µM | –
3 | O=C(Nc1cc(C(F)F)ns1)Nc1cc(F)ncc1CO | < 0.005 µM | < 0.005 µM | 0.004 µM | 0.01 µM | > 10 µM | inhibition in vivo at 20 mg/kg (Mus musculus [5]): ≤ 90%; inhibition (Mus musculus [6]): Dose-dependent effect; inhibition in vivo at 7.5 mg/kg (RERF-LC-AI [7]): 21%; solubility thermodynamic [8]: 34 µM (≈ 10.8 µg/mL); inhibition (Mus musculus [9]): inactive; inhibition (Mus musculus [10]): Dose-dependent effect; EC50 [11]: 0.01 µM; T/C (RERF-LC-AI [12]): 30%; Activity (Mus musculus [13]): Non-Toxic; Time (Mus musculus [14]): 12 h; inhibition in vivo at 20 mg/kg (RERF-LC-AI [15]): 55%
4 | O=C(Nc1ccnc(Cl)c1)Nc1ccnc(C(F)(F)F)c1 | 0.03 µM | 0.06 µM | – | – | – | –
5 | O=C(Nc1ccnc(Cl)c1)Nc1ccnc(C(F)F)c1 | – | 0.11 µM | – | – | – | –
6 | Cc1cc(NC(=O)Nc2ccnc(Cl)c2)ccn1 | 0.15 µM | 0.2 µM | – | – | – | –
7 | Nc1cnc(Cl)cc1NC(=O)Nc1cc(C(F)F)ns1 | < 0.005 µM | < 0.005 µM | 0.013 µM | 0.026 µM | > 10 µM | solubility thermodynamic [8]: 40 µM (≈ 12.8 µg/mL)
8 | Nc1ncnc2c1ncn2[C@@H]1O[C@H](COP(=O)(O)OP(=O)(O)O)[C@@H](O)[C@H]1O | – | – | – | – | – | ΔTm [16]: 3.1 °C
9 | O=C(Nc1ccnc(Cl)c1)Nc1cc(C(F)(F)F)ns1 | – | – | 0.13 µM | 0.93 µM | > 10 µM | –
10 | Cc1cc(NC(=O)Nc2ccnc(Cl)c2)sn1 | – | – | 0.65 µM | > 10 µM | > 10 µM | –
11 | Nc1cnc(F)cc1NC(=O)Nc1cc(C(F)F)ns1 | < 0.005 µM | < 0.005 µM | 0.005 µM | 0.01 µM | > 10 µM | solubility thermodynamic [8]: 92 µM (≈ 27.9 µg/mL)
12 | O=C(Nc1ccnc(Cl)c1)Nc1cc(C(F)F)ns1 | – | – | 0.031 µM | 0.36 µM | 6.3 µM | Kd [17]: 0.013 µM; Kd [18]: > 10 µM
13 | O=C(Nc1ccncc1)Nc1ccnc(Cl)c1 | 0.77 µM | 1.1 µM | – | – | – | ΔTm [19]: 3.8 °C; Kd [20]: 0.45 µM; inhibition [21]: Active; IC50 [22]: 8.1 µM; Kd [23]: 0.28 µM; solubility thermodynamic [8]: 330 µM (≈ 82.1 µg/mL); Activity [24]: Dose-dependent effect; Kd [24]: 0.087 µM; solubility thermodynamic [25]: 3100 µM (≈ 771 µg/mL); ΔTm [26]: 5.8 °C
14 | O=C(Nc1ccnc(Cl)c1)Nc1ccccn1 | 1.7 µM | 3.8 µM | – | – | – | –
15 | Cc1c[nH]c(NC(=O)Nc2ccnc(Cl)c2)n1 | – | > 50 µM | – | – | – | –
